Test results reported in ChEMBL document CHEMBL3784976 (J Med Chem, 2016).
The source made the active and inactive calls. No cut-off for these calls is given here.

Columns and labels:
Rattus norvegicus [1] = assay: fCmax in rat at 30 mg/kg, po; format: ADME, organism-based; conditions: in vivo
Method in brief: (§1)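 Rats dosed orally at 30 mg/kg, or 10 mg/kg for one analogue, in 1% Tween 80/2% HPMC/97% water with methanesulfonic acid, pH 2.2.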

[2] = target: D(2) dopamine receptor (Homo sapiens) (UniProt P14416); assay: Displacement of [3H]methyl-spiperone from human recombinant dopamine D2S receptor expressed in HEK293 cells assessed as remaining radioligand binding at 10 uM after 60 mins by scintillation counting method relative to control; format: cell-based
[3] = target: Alpha-2A adrenergic receptor (Homo sapiens) (UniProt P08913); assay: Displacement of [3H]RX-821002 from human recombinant adrenergic alpha2A expressed in CHO cells assessed as remaining radioligand binding at 10 uM after 60 mins by scintillation counting method relative to control; format: cell-based
[4] = target: C-X-C chemokine receptor type 2 (Homo sapiens) (UniProt P25025); assay: Displacement of [125I]IL-8 from human recombinant CXCR2 expressed in HEK293 cells assessed as remaining radioligand binding at 10 uM after 60 mins by scintillation counting method relative to control; format: cell-based
Rattus norvegicus [5] = species: Rattus norvegicus; assay: Displacement of [3H]PK-11195 from benzodiazepine receptor in rat heart assessed as remaining radioligand binding at 10 uM after 15 mins by scintillation counting method relative to control
[6] = target: Substance-K receptor (Homo sapiens) (UniProt P21452); assay: Displacement of [125I]NKA from human recombinant NK2 receptor expressed in CHO cells assessed as remaining radioligand binding at 10 uM after 60 mins by scintillation counting method relative to control; format: cell-based
[7] = target: Sodium-dependent noradrenaline transporter (Homo sapiens) (UniProt P23975); assay: Displacement of [3H]nisoxetine from human recombinant norepinephrine transporter expressed in CHO cells assessed as remaining radioligand binding at 10 uM after 120 mins by scintillation counting method relative to control; format: cell-based
[8] = target: Melanocortin receptor 4 (Homo sapiens) (UniProt P32245); assay: Displacement of [125I]NDP-a-MSH from human recombinant MC4 receptor expressed in CHO cells assessed as remaining radioligand binding at 10 uM after 120 mins by scintillation counting method relative to control; format: cell-based
Rattus norvegicus [9] = species: Rattus norvegicus; assay: Displacement of [3H]diltiazem from L-type calcium channel diltiazem binding site in rat cerebral cortex assessed as remaining radioligand binding at 10 uM after 120 mins by scintillation counting method relative to control; format: tissue-based
[10] = target: Cholecystokinin receptor type A (Homo sapiens) (UniProt P32238); assay: Displacement of [125I]CCK-8s from human recombinant CCK1 receptor expressed in CHO cells assessed as remaining radioligand binding at 10 uM after 60 mins by scintillation counting method relative to control; format: cell-based
[11] = target: T1, Transient receptor potential cation channel subfamily A member 1 (Rattus norvegicus, UniProt Q6RI86); assay: Antagonist activity at rat TRPA1 expressed in tetracycline-inducible T-REx expression system transfected CHO cells assessed as inhibition of AITC-induced 45Ca2+ uptake preincubated for 1 min followed by AITC addition measured after 12 mins; format: cell-based
[12] = target: T2, Transient receptor potential cation channel subfamily A member 1 (Homo sapiens, UniProt O75762); assay: Antagonist activity at human TRPA1 expressed in tetracycline-inducible T-REx expression system transfected CHO cells assessed as inhibition of AITC-induced 45Ca2+ uptake preincubated for 1 min followed by AITC addition measured after 12 mins; format: cell-based
[13] = target: T2, Transient receptor potential cation channel subfamily A member 1; assay: Agonist activity at human TRPA1 expressed in tetracycline-inducible T-REx expression system transfected CHO cells by 45Ca2+ uptake assay; format: cell-based
[14] = Clearance in rat at 0.5 mg/kg, iv as single dose; format: ADME, organism-based; conditions: in vivo
[15] = Tmax in rat at 30 mg/kg, po; format: ADME, organism-based; conditions: in vivo; method in brief: as §1
[16] = Half life in rat at 30 mg/kg, po; format: ADME, organism-based; conditions: in vivo; method in brief: as §1
[17] = Oral bioavailability in rat at 30 mg/kg; format: ADME, organism-based; conditions: in vivo; method in brief: as §1
[18] = target: Transient receptor potential cation channel subfamily M member 8 (Rattus norvegicus) (UniProt Q8R455); assay: Antagonist activity at rat TRPM8 assessed as inhibition of icilin-induced Ca2+ influx up to 10 uM preincubated for 2.5 mins followed by icilin addition measured for 1 min by luminescence assay
Rattus norvegicus [19] = species: Rattus norvegicus; assay: Antagonist activity at rat TRPV3 assessed as inhibition of 2-APB-induced Ca2+ influx up to 10 uM preincubated for 2.5 mins followed by 2-APB addition measured for 1 min by luminescence assay
Cytochrome P450 3A4 = Cytochrome P450 3A4 (Homo sapiens, UniProt P08684); assay: Inhibition of CYP3A4 in human liver microsomes using midazolam as substrate by LC-MS/MS analysis in presence of NADPH; format: ADME
[20] = target: T1, Transient receptor potential cation channel subfamily A member 1; assay: Antagonist activity at rat TRPA1 expressed in tetracycline-inducible T-REx expression system transfected CHO cells assessed as inhibition of methylglyoxal-induced 45Ca2+ uptake preincubated for 10 mins followed by methylglyoxal addition measured after 3 mins by TopCount microplate scintillator counting method; format: cell-based
Method in brief: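 Compound given 10 min at RT in HBSS/1 mM HEPES/0.1 mg/mL BSA, final 2.0 nM–40 μM (1:3 steps); then methylglyoxal (final 2.74 mM) plus 45Ca2+ (final 10 μCi/mL) in Ham's F-12/15 mM HEPES/0.1% BSA, 3 min at RT. Cells washed three times, then scintillation counted. MG uptake = 100%, no-agonist buffer = 0%. Four-parameter fit gives IC50.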

Plasma = assay: Unbound plasma concentration in Harlan Sprague-Dawley rat model of AITC-induced flinching at 1 mg/kg, po at 1 hr; format: ADME, organism-based; conditions: in vivo
Method in brief: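 Rats were given vehicle (2% HPMC/1% Tween-80) or compound orally at 1, 3, 10 or 30 mg/kg. After 1 h, 0.1% AITC was injected into one left ventral hind paw, and nocifensive flinching was recorded over the first minute. Unbound plasma concentration was measured at 1 h, n = 8 per dose. In vivo IC50/IC90 came from the exposure–response relationship across individual animals.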

[21] = Ratio of unbound plasma concentration in Harlan Sprague-Dawley rat model of AITC-induced flinching at 3 mg/kg, po to IC50 for rat TRPA1 expressed in tetracycline-inducible T-REx expression system transfected CHO cells by 45Ca2+ uptake assay; format: ADME, organism-based; conditions: in vivo
Method in brief: (§2)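 Rats dosed orally at 1, 3, 10 or 30 mg/kg in 2% HPMC/1% Tween-80 vehicle. After 1 h, unbound plasma concentration measured (n = 8 per dose), intraplantar AITC (0.1%) given and flinching scored over the first minute. Unbound concentration divided by in vitro rat TRPA1 45Ca2+ IC50.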

[22] = Ratio of unbound plasma concentration in Harlan Sprague-Dawley rat model of AITC-induced flinching at 10 mg/kg, po to IC50 for rat TRPA1 expressed in tetracycline-inducible T-REx expression system transfected CHO cells by 45Ca2+ uptake assay; format: ADME, organism-based; conditions: in vivo; method in brief: as §2
Rattus norvegicus [23] = assay: Binding affinity to TRPA1 in Harlan Sprague-Dawley rat model of AITC-induced flinching at 30 mg/kg, po in presence of AITC; format: functional, organism-based
[24] = target: 5-hydroxytryptamine receptor 4 (Homo sapiens) (UniProt Q13639); assay: Displacement of [3H]GR-113808 from human recombinant 5HT4E receptor expressed in CHO cells assessed as remaining radioligand binding at 10 uM after 60 mins by scintillation counting method relative to control; format: cell-based
Chain of 5-hydroxytryptamine receptor 4 (Homo sapiens) (Q13639 whole entry): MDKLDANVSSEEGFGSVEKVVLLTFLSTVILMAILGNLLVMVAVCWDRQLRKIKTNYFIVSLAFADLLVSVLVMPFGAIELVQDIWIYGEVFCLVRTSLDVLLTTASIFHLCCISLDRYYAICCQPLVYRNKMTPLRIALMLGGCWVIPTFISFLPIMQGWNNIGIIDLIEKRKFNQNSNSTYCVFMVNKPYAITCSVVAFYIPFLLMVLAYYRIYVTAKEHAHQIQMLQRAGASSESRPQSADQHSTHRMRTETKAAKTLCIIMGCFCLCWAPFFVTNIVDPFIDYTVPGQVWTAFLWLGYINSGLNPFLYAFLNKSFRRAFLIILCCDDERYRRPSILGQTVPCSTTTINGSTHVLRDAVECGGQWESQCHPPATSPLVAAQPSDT

T2 sequence (O75762 whole entry): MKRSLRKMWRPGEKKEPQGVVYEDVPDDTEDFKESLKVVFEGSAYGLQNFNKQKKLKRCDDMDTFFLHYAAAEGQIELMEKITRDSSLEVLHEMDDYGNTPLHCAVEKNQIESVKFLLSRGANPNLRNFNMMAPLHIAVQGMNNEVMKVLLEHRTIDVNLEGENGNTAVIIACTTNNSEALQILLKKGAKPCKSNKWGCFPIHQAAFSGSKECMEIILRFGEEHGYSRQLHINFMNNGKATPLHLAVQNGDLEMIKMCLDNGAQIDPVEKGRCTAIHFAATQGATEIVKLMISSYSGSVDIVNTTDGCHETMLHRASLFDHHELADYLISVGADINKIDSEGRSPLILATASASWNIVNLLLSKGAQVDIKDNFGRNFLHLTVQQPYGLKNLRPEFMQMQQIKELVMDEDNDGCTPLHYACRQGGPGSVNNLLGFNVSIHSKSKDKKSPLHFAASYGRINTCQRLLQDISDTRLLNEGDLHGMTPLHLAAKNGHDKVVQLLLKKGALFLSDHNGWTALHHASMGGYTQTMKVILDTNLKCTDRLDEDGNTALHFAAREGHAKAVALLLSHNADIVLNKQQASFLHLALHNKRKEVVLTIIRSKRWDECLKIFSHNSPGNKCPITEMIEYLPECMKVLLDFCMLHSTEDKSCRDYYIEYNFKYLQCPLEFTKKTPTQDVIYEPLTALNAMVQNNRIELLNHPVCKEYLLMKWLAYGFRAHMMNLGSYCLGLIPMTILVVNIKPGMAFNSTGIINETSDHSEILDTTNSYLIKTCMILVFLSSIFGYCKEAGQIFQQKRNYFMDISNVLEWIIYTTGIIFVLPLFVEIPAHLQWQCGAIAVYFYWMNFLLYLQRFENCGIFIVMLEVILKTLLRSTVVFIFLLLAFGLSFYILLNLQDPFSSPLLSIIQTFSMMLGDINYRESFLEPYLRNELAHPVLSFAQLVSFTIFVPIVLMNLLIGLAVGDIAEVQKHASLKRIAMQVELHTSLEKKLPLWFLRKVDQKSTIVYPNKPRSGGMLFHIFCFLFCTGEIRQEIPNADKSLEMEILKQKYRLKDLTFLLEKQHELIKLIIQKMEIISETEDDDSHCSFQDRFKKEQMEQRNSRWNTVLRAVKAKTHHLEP
T1 sequence (Q6RI86 whole entry): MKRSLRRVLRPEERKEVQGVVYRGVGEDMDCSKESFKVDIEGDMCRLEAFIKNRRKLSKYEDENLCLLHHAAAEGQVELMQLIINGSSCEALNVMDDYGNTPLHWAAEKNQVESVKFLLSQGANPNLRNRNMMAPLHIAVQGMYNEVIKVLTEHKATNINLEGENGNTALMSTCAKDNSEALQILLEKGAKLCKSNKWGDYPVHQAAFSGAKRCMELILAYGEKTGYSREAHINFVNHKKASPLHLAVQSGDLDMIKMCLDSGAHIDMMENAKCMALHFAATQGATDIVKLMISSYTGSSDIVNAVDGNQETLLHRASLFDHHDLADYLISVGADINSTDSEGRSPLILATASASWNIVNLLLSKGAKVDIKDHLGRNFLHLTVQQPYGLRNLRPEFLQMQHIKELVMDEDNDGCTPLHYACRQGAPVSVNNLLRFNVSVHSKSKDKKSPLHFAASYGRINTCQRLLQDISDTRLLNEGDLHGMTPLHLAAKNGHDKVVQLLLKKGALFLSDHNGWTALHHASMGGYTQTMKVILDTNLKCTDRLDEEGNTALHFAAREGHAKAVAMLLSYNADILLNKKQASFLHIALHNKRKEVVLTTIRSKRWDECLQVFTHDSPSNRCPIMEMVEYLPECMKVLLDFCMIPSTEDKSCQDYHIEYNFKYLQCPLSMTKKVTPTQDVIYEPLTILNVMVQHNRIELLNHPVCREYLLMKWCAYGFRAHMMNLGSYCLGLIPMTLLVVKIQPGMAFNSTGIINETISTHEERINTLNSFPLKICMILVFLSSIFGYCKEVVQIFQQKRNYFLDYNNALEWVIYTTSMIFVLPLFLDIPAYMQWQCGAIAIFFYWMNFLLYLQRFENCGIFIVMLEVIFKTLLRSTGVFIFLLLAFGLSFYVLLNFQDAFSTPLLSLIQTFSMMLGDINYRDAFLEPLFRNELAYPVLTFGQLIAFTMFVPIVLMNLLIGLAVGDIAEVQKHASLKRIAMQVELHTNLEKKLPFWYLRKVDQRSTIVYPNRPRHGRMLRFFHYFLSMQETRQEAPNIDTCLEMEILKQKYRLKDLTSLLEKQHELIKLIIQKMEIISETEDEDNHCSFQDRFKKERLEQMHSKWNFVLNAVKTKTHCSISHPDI
Chain of Substance-K receptor (Homo sapiens) (P21452 whole entry): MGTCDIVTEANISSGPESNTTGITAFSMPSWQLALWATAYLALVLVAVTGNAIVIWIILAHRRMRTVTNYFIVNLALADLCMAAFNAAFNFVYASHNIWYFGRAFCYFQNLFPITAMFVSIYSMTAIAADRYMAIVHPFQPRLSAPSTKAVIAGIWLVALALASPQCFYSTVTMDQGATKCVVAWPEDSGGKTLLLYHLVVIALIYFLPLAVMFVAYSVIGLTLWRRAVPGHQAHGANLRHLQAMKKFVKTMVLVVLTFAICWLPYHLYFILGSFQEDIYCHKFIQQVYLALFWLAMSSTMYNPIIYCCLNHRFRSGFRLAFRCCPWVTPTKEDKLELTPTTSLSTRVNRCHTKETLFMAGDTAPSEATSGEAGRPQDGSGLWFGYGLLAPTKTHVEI
Chain of Melanocortin receptor 4 (Homo sapiens) (P32245 whole entry): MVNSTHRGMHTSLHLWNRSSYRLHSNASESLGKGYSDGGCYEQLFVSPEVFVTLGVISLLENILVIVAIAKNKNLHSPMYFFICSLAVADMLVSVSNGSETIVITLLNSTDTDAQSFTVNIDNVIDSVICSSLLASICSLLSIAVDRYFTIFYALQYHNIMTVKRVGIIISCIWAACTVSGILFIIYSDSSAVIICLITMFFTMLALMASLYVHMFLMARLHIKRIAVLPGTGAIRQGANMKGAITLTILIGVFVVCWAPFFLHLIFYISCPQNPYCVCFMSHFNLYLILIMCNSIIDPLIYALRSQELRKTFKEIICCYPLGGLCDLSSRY
Chain of C-X-C chemokine receptor type 2 (Homo sapiens) (P25025 whole entry): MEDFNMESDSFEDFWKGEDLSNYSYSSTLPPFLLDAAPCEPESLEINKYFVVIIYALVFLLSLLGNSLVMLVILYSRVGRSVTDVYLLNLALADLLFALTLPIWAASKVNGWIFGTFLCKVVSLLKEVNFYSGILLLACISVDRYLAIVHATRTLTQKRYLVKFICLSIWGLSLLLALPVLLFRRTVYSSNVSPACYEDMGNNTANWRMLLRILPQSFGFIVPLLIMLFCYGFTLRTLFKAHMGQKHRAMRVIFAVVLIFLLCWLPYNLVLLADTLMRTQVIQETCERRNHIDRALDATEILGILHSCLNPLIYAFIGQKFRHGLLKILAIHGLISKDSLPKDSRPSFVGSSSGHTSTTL
Chain of Cytochrome P450 3A4 (P08684 whole entry): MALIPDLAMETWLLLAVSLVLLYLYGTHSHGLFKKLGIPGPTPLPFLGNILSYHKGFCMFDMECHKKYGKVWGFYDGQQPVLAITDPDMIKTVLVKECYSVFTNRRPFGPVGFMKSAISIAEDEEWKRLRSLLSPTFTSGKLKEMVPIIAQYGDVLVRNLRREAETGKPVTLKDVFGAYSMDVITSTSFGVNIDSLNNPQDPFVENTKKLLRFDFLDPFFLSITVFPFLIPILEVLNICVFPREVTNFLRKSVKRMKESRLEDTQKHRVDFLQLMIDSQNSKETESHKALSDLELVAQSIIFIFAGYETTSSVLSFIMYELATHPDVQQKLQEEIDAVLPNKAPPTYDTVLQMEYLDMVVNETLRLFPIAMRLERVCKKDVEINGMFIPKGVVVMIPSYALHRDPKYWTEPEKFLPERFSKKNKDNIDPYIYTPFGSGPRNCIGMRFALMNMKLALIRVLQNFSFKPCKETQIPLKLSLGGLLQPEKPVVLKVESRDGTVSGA
Chain of Alpha-2A adrenergic receptor (Homo sapiens) (P08913 whole entry): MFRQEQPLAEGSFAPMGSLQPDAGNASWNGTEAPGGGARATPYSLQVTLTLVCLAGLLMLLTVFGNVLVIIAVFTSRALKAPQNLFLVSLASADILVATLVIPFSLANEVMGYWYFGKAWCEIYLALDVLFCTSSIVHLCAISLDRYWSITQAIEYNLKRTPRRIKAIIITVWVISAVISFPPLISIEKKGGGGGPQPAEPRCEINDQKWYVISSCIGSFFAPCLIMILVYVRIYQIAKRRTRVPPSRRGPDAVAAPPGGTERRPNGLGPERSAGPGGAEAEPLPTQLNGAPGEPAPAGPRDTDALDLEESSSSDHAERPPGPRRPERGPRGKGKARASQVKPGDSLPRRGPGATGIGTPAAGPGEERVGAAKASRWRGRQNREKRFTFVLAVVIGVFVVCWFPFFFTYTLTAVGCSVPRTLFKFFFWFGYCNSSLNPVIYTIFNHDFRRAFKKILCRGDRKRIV

Question: What does the source list for Cn1cnc2ncn(Cc3nc(CCc4ccc(Cl)cc4)no3)c(=O)c21?
Answer: fCmax (Rattus norvegicus [1]): 2.2 µM; Activity [2]: > 77%; Activity [3]: > 77%; Activity [4]: > 77%; Activity (Rattus norvegicus [5]): > 77%; Activity [6]: > 77%; Activity [7]: > 77%; Activity [8]: > 77%; Activity (Rattus norvegicus [9]): > 77%; Activity [10]: > 77%; IC50 [11]: 71 nM; IC50 [12]: 131 nM; EC50 [13]: > 40000 nM; clearance [14]: 41.7 mL/min/kg; Tmax [15]: 0.8 h; half-life [16]: 2.8 h; bioavailability [17]: 60%; inhibition [18]: inactive; inhibition (Rattus norvegicus [19]): inactive; IC50 (Cytochrome P450 3A4): > 27000 nM; IC50 [20]: 19 nM; Cp(f) (Plasma): 51 nM; Ratio [21]: 2.7; Ratio [22]: 8.2; Activity (Rattus norvegicus [23]): Active; Activity [24]: > 77%
